Consider 22 compounds from ChEMBL document CHEMBL3352685, “Small-molecule inhibitors of 25-hydroxyvitamin D-24-hydroxylase (CYP24A1): synthesis and biological evaluation” (J Med Chem, 2014).

A short description of data set [1]: Cytotoxicity against human primary CLL cells. The data set is classed as functional. Conditions: read-out: LD50 (the source's name); call rule not given here. In outline: (§1)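 Primary CLL cells or normal B-cells from peripheral blood, purified by negative selection (CD3 Dynabeads; >90% purity by flow cytometry). Cultured at 1x10⁶/ml in RPMI with 10% FCS, penicillin/streptomycin and 5 ng/ml IL-4, 37 °C, 5% CO2. Exposed to inhibitor (0–1x10⁻⁷ M) up to 48 h. Annexin V-FITC/PI flow cytometry; LD50 from sigmoidal dose-response; triplicate.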

Data set [2] concerns the target T1, 1,25-dihydroxyvitamin D(3) 24-hydroxylase, mitochondrial (Homo sapiens, UniProt Q07973).
T1 sequence (Q07973 whole entry): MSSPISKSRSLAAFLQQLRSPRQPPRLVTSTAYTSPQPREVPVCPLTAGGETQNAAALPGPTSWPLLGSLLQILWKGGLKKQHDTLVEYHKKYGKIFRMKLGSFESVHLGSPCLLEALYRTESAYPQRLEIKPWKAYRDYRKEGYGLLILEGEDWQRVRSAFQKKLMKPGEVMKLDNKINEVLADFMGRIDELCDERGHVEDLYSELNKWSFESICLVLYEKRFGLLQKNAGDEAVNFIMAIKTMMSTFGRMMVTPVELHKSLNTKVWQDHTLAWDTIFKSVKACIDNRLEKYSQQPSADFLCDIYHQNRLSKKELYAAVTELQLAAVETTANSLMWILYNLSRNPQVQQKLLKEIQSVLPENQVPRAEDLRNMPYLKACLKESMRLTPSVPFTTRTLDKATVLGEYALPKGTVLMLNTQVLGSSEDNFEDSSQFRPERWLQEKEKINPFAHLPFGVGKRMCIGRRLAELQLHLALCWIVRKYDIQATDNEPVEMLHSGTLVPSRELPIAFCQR
Description: Inhibition of human MBP-tagged CYP24A1 expressed in Escherichia coli using 1,25(OH)2D3 substrate in presence of bovine adrenodoxin, adrenodoxin reductase and NADPH incubated at 37 degC for 25 mins by HPLC method.

In data set [3] the target is T1, 1,25-dihydroxyvitamin D(3) 24-hydroxylase, mitochondrial. Description: Inhibition of CYP24A1 in human primary CLL cells assessed as increase in VDR-regulated GADD45alpha mRNA expression at 0.05 to 0.10 uM in presence of 100 nM 1,25(OH)2D3 incubated for 24 hrs by quantitative RT-PCR method. The format is cell-based. In short, it runs like this:
(§2)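 Primary CLL lymphocytes, purified by negative selection with CD3 beads (>90% purity), cultured in RPMI with 10% FCS, penicillin/streptomycin and 5 ng/ml IL-4 at 37°C, 5% CO2. Inhibitor 0, 0.01, 0.05 or 0.1 µM for 24 h with or without calcitriol (10 or 100 nM). Total RNA reverse transcribed, SYBR Green real-time PCR, 35 cycles. Target mRNA expressed as ratio to RPS14 from crossing points. Duplicates.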

Data set [4] shares this target. Description: Inhibition of CYP24A1 in human primary CLL cells assessed as increase in VDR-regulated CDKN1A mRNA expression at 0.05 to 0.10 uM in presence of 100 nM 1,25(OH)2D3 incubated for 24 hrs by quantitative RT-PCR method. The data set is classed as cell-based. In short, it runs like this: as §2
Data set [5] has the same target. Description: Inhibition of CYP24A1 in human primary CLL cells assessed as increase in VDR-regulated CDKN1A mRNA expression in presence of 100 nM calcitriol incubated for 24 hrs by quantitative RT-PCR method. The data set is classed as cell-based. In short, it runs like this:
as §2

Data set [6] can be described thus: Induction of apoptosis in human primary CLL cells after 48 hrs by Annexin V/propidium iodide staining based flow cytometry. The data set is classed as functional. In short, it runs like this:
as §1
For orientation: In flow cytometry, cells or beads pass a laser one at a time.

Data set [7] in a line: Induction of apoptosis in normal human B cells after 48 hrs by Annexin V/propidium iodide staining based flow cytometry. The conditions noted are these: read-out: LD50. The format is cell-based, B cell. In outline: as §1

Take `O=C(NCC(c1ccccc1)n1ccnc1)c1ccc(/C=C/c2ccccc2)cc1` (configuration not stated): the CC50 in data set [1] worked out at 27 nM. Moreover, in data set [2], the IC50 – broadly, the concentration that gives 50% inhibition – came to 400 nM; the inhibitory constant (Ki) (in general, the dissociation constant of the complex between target and ligand, obtained from inhibition or displacement) was determined as 28 nM.

Regarding `COc1cc(/C=C/c2ccc(CCC(OS(=O)(=O)c3ccc(C)cc3)C(C)(C)C)cc2)cc(OC)c1` (configuration not stated), in data set [2], the concentration for half-maximal inhibition (IC50) came to 2900 nM and the Ki is 210 nM.

For the compound `CC(C)(C)C(=O)/C(=C/c1ccc(/C=C/c2ccccc2)cc1)n1ccnc1`, in data set [2], the IC50 was found to be 180 nM and the Ki worked out at 13 nM.

For the compound `CC(C)(C)C(=O)C(Cc1ccc(CCc2ccccc2)cc1)n1ccnc1` (configuration not stated), in data set [2], the IC50 worked out at 600 nM and the Ki stood at 42 nM.

`COc1ccc(/C=C/c2ccc(C(=O)NCC(c3ccccc3)n3ccnc3)cc2)cc1` (configuration not stated): the CC50 in data set [1] came to 3200 nM. Moreover, in data set [2], the IC50 came to 340 nM and the inhibition constant (Ki) stood at 24 nM.

As for `C=C1[C@H](O)CC(=C/C=C2\CCC[C@]3(C)[C@@H]([C@H](C)Cn4ccnc4)CC[C@@H]23)C[C@H]1O`, the Ki in data set [2] is 21 nM.

On to `COc1cc(/C=C/c2ccc(C(=O)NCC(c3ccccc3)n3ccnc3)cc2)cc(OC)c1OC` (configuration not stated), for which the “inhibition (INH)” value in data set [3] and in data set [4] was “Active” throughout. Also, the CC50 in data set [1] is 3500 nM. Besides, the IC50 in data set [2] was 140 nM. The inhibitory constant (Ki) in data set [2] stood at 9.7 nM.

Turning to `C=C1/C(=C\C=C2/CCC[C@]3(C)[C@@H]([C@H](C)CCS(=N)(=O)c4ccccc4)CC[C@@H]23)C[C@@H](O)C[C@@H]1O` (some centres not stated), the IC50 in data set [2] is 6.5 nM.

For the compound `O=C(NCC(c1ccccc1)n1ccnc1)c1ccc(/C=C/c2ccc(F)cc2)cc1` (configuration not stated), the CC50 in data set [1] amounted to 15 nM. In data set [2], the IC50 stood at 260 nM and the inhibition constant Ki stood at 19 nM.

Consider `O=C(NCC(c1ccccc1)n1ccnc1)c1ccc(CCc2ccc(F)cc2)cc1` (configuration not stated), for which, in data set [2], the IC50 worked out at 510 nM and the Ki is 36 nM.

Take `C=C1CC[C@H](O)C/C1=C/C=C1\CCC[C@]2(C)[C@@H]([C@H](C)CCCOS(=O)(=O)c3ccc(C)cc3)CC[C@@H]12`: in data set [2], the Ki stood at 39 nM.

As for `COc1cc(/C=C/c2ccc(CCC(OC(=O)n3ccnc3)C(C)(C)C)cc2)cc(OC)c1` (configuration not stated), in data set [2], the IC50 turned out to be 160 nM and the Ki turned out to be 11 nM.

With `C=C1/C(=C\C=C2/CCC[C@]3(C)C([C@H](C)C/C=C/S(=O)(=O)C(C)(C)C)=CC[C@@H]23)C[C@@H](O)C[C@@H]1O` [LUNACALCIPOL], the IC50 in data set [2] stood at 27 nM.

As to `CC(C)(C)C(CCc1ccc(/C=C/c2ccccc2)cc1)OS(C)(=O)=O` (configuration not stated), in data set [2], the IC50 was determined as 5600 nM and the Ki worked out at 400 nM.

Regarding `COc1cc(/C=C/c2ccc(CCC(=O)C(C)(C)C)cc2)cc(OC)c1`, in data set [2], the half-maximal inhibitory concentration (IC50) came out at 2100 nM and the inhibition constant (Ki) is 150 nM.

`COc1cc(/C=C/c2ccc(C(=O)NCC(c3ccccc3)n3ccnc3)cc2)cc(OC)c1` (configuration not stated): the “inhibition (INH)” value in data set [5] is “Dose-dependent effect”; in data set [3] it was “Active”; in data set [4], “Active”. In data set [1], the CC50 amounted to 13 nM. In addition, in data set [2], the IC50 worked out at 110 nM. Also, in data set [2], the inhibitory constant (Ki) amounted to 7.8 nM.

`Clc1cccc(C(c2ccc3[nH]cnc3c2)n2ccnc2)c1` (configuration not stated) [LIAROZOLE]: the IC50 in data set [2] turned out to be 2.3 nM.

`C=C1/C(=C\C=C2/CCC[C@]3(C)[C@@H]([C@H](C)CCCC(C)(C)O)CC[C@@H]23)C[C@@H](O)C[C@@H]1O` [CALCITRIOL]: the LD50 in data set [6] worked out at 2.86 ×10⁻⁷ M. The CC50 at 48 h in data set [7] is 6510 nM.

Regarding `O=C(NCC(c1ccccc1)n1ccnc1)c1ccc(S(=O)(=O)Nc2ccccc2)cc1` (configuration not stated), in data set [2], the half-maximal inhibitory concentration (IC50) came to 1300 nM and the Ki amounted to 91 nM.

Consider `C=C1[C@H](O)CC(=C/C=C2\CCC[C@]3(C)[C@@H]([C@H](C)CCCNC4CC4)CC[C@@H]23)C[C@H]1O`, for which, in data set [2], the inhibition constant Ki was 42 nM.

With `COc1cc(/C=C/c2ccc(CCC(OS(C)(=O)=O)C(C)(C)C)cc2)cc(OC)c1` (configuration not stated), in data set [2], the IC50 worked out at 5400 nM and the inhibition constant Ki turned out to be 380 nM.

With `Nc1nc(F)nc2c1ncn2[C@@H]1O[C@H](CO)[C@@H](O)[C@@H]1O` [FLUDARABINE], in data set [1], the CC50 came out at 1100 nM.
